The source made the active and inactive calls. The calls are words filed in the database; no cut-off is given here.
Assays:
Mu-type opioid receptor [1] = target: Mu-type opioid receptor (Homo sapiens, UniProt P35372); experiment: Displacement of [3H]-DAMGO from human MOR receptor expressed in HEK293T cell membrane assessed as inhibition constant incubated for 60 mins by MicroBeta scintillation counting method; type: cell membranes
Method in brief: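 HEK293 cells stably expressing human MOR, grown in DMEM with 10% FBS and hygromycin B; membranes prepared from confluent cells. Binding buffer 50 mM Tris, 5 mM MgCl2, pH 7.4. Nonspecific binding with 10 μM naloxone. 60 min at RT, then GF/C filtration.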

D(3) dopamine receptor [2] = target: T1, D(3) dopamine receptor (Homo sapiens, UniProt P35462); experiment: Displacement of [3H]N-methylspiperone from human D3R receptor expressed in HEK293T cell membrane assessed as inhibition constant incubated for 60 mins by MicroBeta scintillation counting method; type: cell membranes
D(2) dopamine receptor = D(2) dopamine receptor (Homo sapiens, UniProt P14416); experiment: Displacement of [3H]N-methylspiperone from human D2L receptor expressed in HEK293T cell membrane assessed as inhibition constant incubated for 60 mins by MicroBeta scintillation counting method; type: cell membranes
D(3) dopamine receptor [3] = target: T1, D(3) dopamine receptor; experiment: (§1) Antagonist activity at SNAP-tagged human D3R receptor transfected in HEK293T cells coexpressing wild type Galpha-oA, venus-tagged Gbeta-1 (156 to 239 residues), venus-tagged Ggamma2 (1 to 155 residues) and Rluc8 fused masGRK3ct assessed as Galpha-oA activation using coelenterazine as substrate incubated for 40 mins in presence of quinpirole by BRET based GPA assay; type: functional, cell-based
Mu-type opioid receptor [4] = target: T2, Mu-type opioid receptor (Mus musculus, UniProt P42866); experiment: Agonist activity at Rluc8 fused mouse MOR transfected in HEK293T cells assessed as Nb33 recruitment using coelenterazine as substrate incubated for 40 mins by BRET assay; type: functional, cell-based
Method in brief: (§2)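 HEK293T cells transiently transfected with BRET sensors (DNA:PEI 1:6), plated into poly-D-lysine plates and assayed 48 h post-transfection. Cells washed and held in D-PBS 30 min at 37 °C. Coelenterazine h 5 μM final; ligands 10 μM to 0.01 nM. At least three independent experiments in duplicate.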

Mu-type opioid receptor [5] = target: T2, Mu-type opioid receptor; experiment: as §1, with “Agonist” for “Antagonist”, “mouse MOR” for “human D3R receptor”, “Galpha-i2,” for “Galpha-oA,”, “Galpha-i2” for “Galpha-oA”, “mins” for “mins in presence of quinpirole”; type: functional, cell-based; method in brief: as §2
[6] = target: Mu-type opioid receptor (Mus musculus) (UniProt P42866); experiment: (§3) Agonist activity at SNAP-tagged mouse MOR transfected in HEK293T cells coexpressing wild type Galpha-i2, venus-tagged Gbeta-1 (156 to 239 residues), venus-tagged Ggamma2 (1 to 155 residues) and Rluc8 fused masGRK3ct assessed as Galpha-i2 activation at 10 uM using coelenterazine as substrate incubated for 40 mins by BRET based GPA assay relative to control; type: functional, cell-based; conditions: filed as agonist
Method in brief: (§4)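 HEK293T cells transiently transfected with BRET sensors (DNA:PEI 1:6), plated into poly-D-lysine plates and assayed 48 h post-transfection. Cells washed and held in D-PBS 30 min at 37 °C. Coelenterazine h 5 μM final; ligands 10 μM to 0.01 nM. […] At least three independent experiments in duplicate.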

Mu-type opioid receptor [7] = target: T2, Mu-type opioid receptor; experiment: Agonist activity at Rluc8 fused mouse MOR transfected in HEK293T cells coexpressing wild type GRK2 assessed as arrestin-3 recruitment using coelenterazine as substrate incubated for 40 mins by BRET assay; type: functional, cell-based; method in brief: as §2
[8] = target: Mu-type opioid receptor (Mus musculus) (UniProt P42866); experiment: Agonist activity at Rluc8 fused mouse MOR transfected in HEK293T cells coexpressing wild type GRK2 assessed as arrestin-3 recruitment at 10 uM using coelenterazine as substrate incubated for 40 mins by BRET assay relative to control; type: functional, cell-based; conditions: filed as agonist; method in brief: as §4
[9] = target: Mu-type opioid receptor (Mus musculus) (UniProt P42866); experiment: Agonist activity at Rluc8 fused mouse MOR transfected in HEK293T cells assessed as Nb33 recruitment at 10 uM using coelenterazine as substrate incubated for 40 mins by BRET assay relative to control; type: functional, cell-based; method in brief: as §4
[10] = target: Mu-type opioid receptor (Mus musculus) (UniProt P42866); experiment: Partial agonist activity at Rluc8 fused mouse MOR transfected in HEK293T cells assessed as Nb33 recruitment at 10 uM using coelenterazine as substrate incubated for 40 mins by BRET assay relative to control; type: functional, cell-based; method in brief: as §2
[11] = target: Mu-type opioid receptor (Mus musculus) (UniProt P42866); experiment: Partial agonist activity at Rluc8 fused mouse MOR transfected in HEK293T cells coexpressing wild type GRK2 assessed as arrestin-3 recruitment using coelenterazine as substrate incubated for 40 mins by BRET assay; type: functional, cell-based; method in brief: as §2
[12] = target: Mu-type opioid receptor (Mus musculus) (UniProt P42866); experiment: Partial agonist activity at Rluc8 fused mouse MOR transfected in HEK293T cells coexpressing wild type GRK2 assessed as arrestin-3 recruitment at 10 uM using coelenterazine as substrate incubated for 40 mins by BRET assay relative to control; type: functional, cell-based; method in brief: as §4
Mu-type opioid receptor [13] = target: T2, Mu-type opioid receptor; experiment: as §3, with “Partial agonist” for “Agonist”, “activation” for “activation at 10 uM”, “assay” for “assay relative to control”; type: functional, cell-based; method in brief: as §2
[14] = target: Mu-type opioid receptor (Mus musculus) (UniProt P42866); experiment: as §3, with “Partial agonist” for “Agonist”; type: functional, cell-based; conditions: for Emax: filed as partial agonist; method in brief: as §2
Mu-type opioid receptor [15] = target: T2, Mu-type opioid receptor; experiment: (§5) Partial agonist activity at Rluc8 fused mouse MOR transfected in HEK293T cells assessed as Nb33 recruitment using coelenterazine as substrate incubated for 40 mins by BRET assay; type: functional, cell-based; method in brief: as §2
[16] = target: Mu-type opioid receptor (Mus musculus) (UniProt P42866); experiment: as §3, with “Partial agonist” for “Agonist”, “activation” for “activation at 10 uM”, “assay” for “assay relative to control”; type: functional, cell-based; method in brief: as §2
[17] = target: Mu-type opioid receptor (Mus musculus) (UniProt P42866); experiment: as §5; type: functional, cell-based; method in brief: as §2
D(3) dopamine receptor [18] = target: T1, D(3) dopamine receptor; experiment: as §1, with “Partial agonist” for “Antagonist”, “mins” for “mins in presence of quinpirole”; type: functional, cell-based

Sequence of Mu-type opioid receptor (Homo sapiens, UniProt P35372) (P35372 whole entry): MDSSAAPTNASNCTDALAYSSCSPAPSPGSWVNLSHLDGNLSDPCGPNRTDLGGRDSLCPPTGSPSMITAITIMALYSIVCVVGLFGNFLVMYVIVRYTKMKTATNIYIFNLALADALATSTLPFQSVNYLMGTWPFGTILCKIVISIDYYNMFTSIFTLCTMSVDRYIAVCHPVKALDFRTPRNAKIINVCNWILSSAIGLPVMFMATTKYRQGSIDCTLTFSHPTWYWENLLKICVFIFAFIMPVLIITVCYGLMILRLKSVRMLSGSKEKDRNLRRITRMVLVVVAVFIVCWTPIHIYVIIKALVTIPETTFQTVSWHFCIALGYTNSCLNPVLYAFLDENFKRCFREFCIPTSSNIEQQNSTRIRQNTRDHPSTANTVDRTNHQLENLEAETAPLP
Sequence of D(2) dopamine receptor (P14416 whole entry, the tested form may be a part): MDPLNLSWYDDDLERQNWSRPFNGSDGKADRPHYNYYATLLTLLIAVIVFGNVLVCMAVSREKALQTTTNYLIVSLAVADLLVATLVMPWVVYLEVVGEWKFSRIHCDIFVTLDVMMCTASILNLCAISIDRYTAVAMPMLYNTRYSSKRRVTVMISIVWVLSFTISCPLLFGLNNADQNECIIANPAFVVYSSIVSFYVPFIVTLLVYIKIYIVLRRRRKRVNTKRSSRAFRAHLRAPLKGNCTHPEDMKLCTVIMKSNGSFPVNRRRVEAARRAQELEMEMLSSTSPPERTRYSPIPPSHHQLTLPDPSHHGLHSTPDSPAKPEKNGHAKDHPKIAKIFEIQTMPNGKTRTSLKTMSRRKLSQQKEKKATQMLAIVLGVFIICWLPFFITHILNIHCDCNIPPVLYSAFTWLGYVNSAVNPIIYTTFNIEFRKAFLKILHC
T1 sequence (P35462 whole entry): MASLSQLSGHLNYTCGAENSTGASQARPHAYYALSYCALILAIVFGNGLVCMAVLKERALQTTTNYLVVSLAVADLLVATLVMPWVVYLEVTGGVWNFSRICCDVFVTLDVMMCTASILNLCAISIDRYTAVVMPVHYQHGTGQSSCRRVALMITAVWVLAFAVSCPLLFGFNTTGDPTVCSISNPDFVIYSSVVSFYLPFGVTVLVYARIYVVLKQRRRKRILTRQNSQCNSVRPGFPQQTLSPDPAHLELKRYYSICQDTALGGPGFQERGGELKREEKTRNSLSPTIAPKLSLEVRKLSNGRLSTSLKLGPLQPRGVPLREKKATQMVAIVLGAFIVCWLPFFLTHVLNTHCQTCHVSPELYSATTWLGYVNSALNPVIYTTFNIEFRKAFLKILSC
Sequence of Mu-type opioid receptor (Mus musculus) (P42866 whole entry, the tested form may be a part): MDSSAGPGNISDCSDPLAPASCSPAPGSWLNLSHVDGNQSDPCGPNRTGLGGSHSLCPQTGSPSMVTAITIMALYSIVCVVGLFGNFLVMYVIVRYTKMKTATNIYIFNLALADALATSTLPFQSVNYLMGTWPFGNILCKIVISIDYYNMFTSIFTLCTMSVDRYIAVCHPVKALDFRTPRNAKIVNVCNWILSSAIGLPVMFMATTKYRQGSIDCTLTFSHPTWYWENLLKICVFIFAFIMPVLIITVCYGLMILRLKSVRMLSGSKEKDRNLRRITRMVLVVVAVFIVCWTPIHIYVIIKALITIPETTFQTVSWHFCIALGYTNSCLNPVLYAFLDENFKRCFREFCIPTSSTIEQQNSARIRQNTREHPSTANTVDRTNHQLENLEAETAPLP
T2 sequence (P42866 whole entry, the tested form may be a part): as above

| SMILES | Ki (Mu-type opioid receptor [1]) | Ki (D(3) dopamine receptor [2]) | Ki (D(2) dopamine receptor) | further results |
| --- | --- | --- | --- | --- |
| CCC1(CC)CC(OCCCNCc2cccc(Cl)c2Cl)(c2ccccn2)CCO1 (centres undefined) | 540 nM | 1180 nM | 13400 nM | – |
| FC(F)(F)c1cccc(N2CCN(CCCOC3(c4ccccn4)CCOCC3)CC2)n1 | 2070 nM | – | – | – |
| Clc1cccc(N2CCN(CCCCNCCC3(c4ccccn4)CCOCC3)CC2)c1Cl | 1460 nM | – | – | – |
| Clc1ccc([C@@H]2C[C@H]2NCCC2(c3ccccn3)CCOC3(CCCC3)C2)cc1 (relative stereo) | 85.2 nM | 361 nM | 5520 nM | EC50 (D(3) dopamine receptor [3]): 271 nM; IC50 (D(3) dopamine receptor [3]): 269 nM; EC50 (Mu-type opioid receptor [4]): 406 nM; EC50 (Mu-type opioid receptor [5]; read-out: EC50): 73.4 nM; EC50 (Mu-type opioid receptor [5]; read-out: pEC50 (converted)): 72.4 nM; Emax [6]: 97.6%; EC50 (Mu-type opioid receptor [7]): 261 nM; Emax [8]: 51.3%; Emax [9]: 24.9% |
| CN(C)C(=O)C(CCN1CCN(c2nsc3ccccc23)CC1)(c1ccccc1)c1ccccc1 | 0.364 nM | – | 465 nM | – |
| CN(C)C(=O)C(CCN[C@@H]1C[C@H]1c1ccc(Cl)cc1)(c1ccccc1)c1ccccc1 (relative stereo) | 12.3 nM | – | – | – |
| CN(C)C(=O)C(CCN1C[C@H](O)C[C@H]1CN1CCN(c2cccc(Cl)c2Cl)CC1)(c1ccccc1)c1ccccc1 | 529 nM | 247 nM | 1180 nM | Activity (D(3) dopamine receptor [3]): inactive; Emax [10]: 12.7%; Activity [11]: inactive; Activity [12]: inactive; EC50 (Mu-type opioid receptor [13]): 3450 nM; Emax [14]: 73.6%; EC50 (Mu-type opioid receptor [15]): 3330 nM |
| Clc1cccc(N2CCN(CCCOC3(c4ccccn4)CCOCC3)CC2)c1Cl | 1750 nM | – | – | – |
| FC(F)(F)c1cccc(N2CCN(CCCOC3(c4ccccn4)CCOC4(CCCC4)C3)CC2)n1 (centres undefined) | 1640 nM | 286 nM | 1310 nM | – |
| CN(C)C(=O)C(CCN1C[C@H](F)C[C@H]1C(=O)NCCCCN1CCN(c2cccc(Cl)c2Cl)CC1)(c1ccccc1)c1ccccc1 | 787 nM | – | – | – |
| CN(C)C(=O)C(CCN(CCO)[C@@H]1C[C@H]1c1ccc(Cl)cc1)(c1ccccc1)c1ccccc1 (relative stereo) | 26.9 nM | – | 7330 nM | – |
| CCc1cc(Cl)c(OC)c(N2CCN(CCCCc3cn(CCC(C(=O)N(C)C)(c4ccccc4)c4ccccc4)nn3)CC2)c1 | 2120 nM | – | – | – |
| Fc1cncc(CNCC[C@@]2(c3ccccn3)CCOC3(CCCC3)C2)c1 | 54.7 nM | 85100 nM | > 100000 nM | – |
| CCC1(CC)CC(OCCCN2CCN(c3cccc(C(F)(F)F)n3)CC2)(c2ccccn2)CCO1 (centres undefined) | 745 nM | – | 1240 nM | – |
| CN(C)C(=O)C(CCN1CCN(c2cccc(C(F)(F)F)n2)CC1)(c1ccccc1)c1ccccc1 | 1.23 nM | – | – | – |
| CN(C)C(=O)C(CCN1C[C@H](F)C[C@H]1C(=O)NCCCCN1CCN(c2nsc3ccccc23)CC1)(c1ccccc1)c1ccccc1 | 146 nM | 53 nM | 322 nM | EC50 (D(3) dopamine receptor [3]): 90.9 nM; IC50 (D(3) dopamine receptor [3]): 91.2 nM; Emax [10]: inactive; Activity [11]: inactive; Activity [12]: inactive; Activity [16]: inactive; Activity [14]: inactive; Activity [17]: inactive |
| CN(C)C(=O)C(CCN1C[C@H](O)C[C@H]1C(=O)NCCCCN1CCN(c2cccc(C(F)(F)F)n2)CC1)(c1ccccc1)c1ccccc1 | 791 nM | – | – | EC50 (Mu-type opioid receptor [13]): 470 nM |
| CCc1cc(Cl)c(OC)c(N2CCN(C[C@@H]3C[C@@H](O)CN3CCC(C(=O)N(C)C)(c3ccccc3)c3ccccc3)CC2)c1 | 377 nM | 111 nM | 870 nM | IC50 (D(3) dopamine receptor [3]): 2950 nM; EC50 (D(3) dopamine receptor [3]; hek293t): 2960 nM; Emax [10]: inactive; EC50 (D(3) dopamine receptor [18]): 25.4 nM; Activity [11]: inactive; Activity [12]: inactive; EC50 (Mu-type opioid receptor [13]): 3310 nM; Emax [14]: 86.1%; Activity [17]: inactive |

— ChEMBL document CHEMBL5360615, “Pharmacological and Physicochemical Properties Optimization for Dual-Target Dopamine D3 (D3R) and μ-Opioid (MOR) Receptor Ligands as Potentially Safer Analgesics” (J Med Chem, 2023)
